Experimental findings from ChEMBL document CHEMBL1828502, “Quinolinyl and quinolinyl N-oxide chalcones: synthesis, antifungal and cytotoxic activities” (Eur J Med Chem, 2011) are described below.

Assay [1] has as its system Candida tropicalis. Put plainly: Antifungal activity against Candida tropicalis after 2 days by broth microdilution method in presence of 1 M osmotic stabilizer sorbitol. The settings on record: 48 h. In kind it is functional. A general note: Dilution methods test growth across graded concentrations, often in twofold steps.
In assay [2] the test system is Candida tropicalis. Put plainly: Antifungal activity against Candida tropicalis by two fold serial dilution method. In kind it is functional. In short, it runs like this:
(§1)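 Broth microdilution MIC following CLSI M27-A2 with twofold serial dilutions; strains ATCC 18804 (C. albicans), ATCC 22019 (C. parapsilosis), ATCC 750 (C. tropicalis), ATCC 32608 (C. gattii), kept on Sabouraud dextrose agar at 4 °C. Amphotericin B and trimethoprim/sulfamethoxazole served as positive controls.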

In a further assay the test system is Jurkat. Put plainly: Anticancer activity against human Jurkat cells after 48 hrs by MTT assay. In kind it is functional, cell-based. In short, it runs like this: (§2)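 HL60 and Jurkat leukemia lines plated at 50,000 and 100,000 cells/well respectively and pre-incubated 24 h at 37 °C, 5% CO2. Compounds dissolved in DMSO and tested over a concentration range of […] for 48 h. Viability read by MTT reduction (4 h), formazan dissolved in acidic isopropanol, OD 590 nm. Values normalized to 0.05% DMSO control; IC50 taken graphically from dose-effect curves. Triplicate, three separate days.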

For another assay, the system named is MCF7. Put plainly: Anticancer activity against human MCF7 cells after 48 hrs by sulforhodamine B assay. In kind it is functional, cell-based. Put shortly:
(§3)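 Solid tumour lines from NCI (NCI colorimetric protocol), seeded and pre-incubated 24 h at 37 °C, 5% CO2, then exposed to compounds for 48 h. Proteins fixed with trichloroacetic acid, stained with sulforhodamine B, dye dissolved in 10 mM Tris, absorbance at 515 nm compared against initial-density control wells. IC50 from dose-response curves built with 1:2 serial dilutions; duplicate, repeated at least three times.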
In general terms: The SRB assay estimates cell density from bound dye.

Assay [3] relates to Paracoccidioides brasiliensis. Put plainly: Antifungal activity against Paracoccidioides brasiliensis Pb18 after 10 days by broth microdilution method in presence of 1 M osmotic stabilizer sorbitol. In kind it is functional. The note with it: 240 h.
A further assay has as its system Candida albicans. Put plainly: Antifungal activity against Candida albicans by two fold serial dilution method. In kind it is functional. In short, it runs like this:
as §1

In a further assay the test system is Candida parapsilosis. Put plainly: Antifungal activity against Candida parapsilosis by two fold serial dilution method. In kind it is functional. The settings on record: Lodderomyces parapsilosis. In short, it runs like this:
as §1

The next assay relates to UACC-62. Put plainly: Anticancer activity against human UACC62 cells after 48 hrs by sulforhodamine B assay. In kind it is functional, cell-based. In short, it runs like this:
as §3

The subject of assay [4] is Paracoccidioides brasiliensis. Put plainly: Antifungal activity against Paracoccidioides brasiliensis Pb18 by serial dilution method. In kind it is functional.
Assay [5] has as its system Cryptococcus gattii species complex. Put plainly: Antifungal activity against Cryptococcus gattii by two fold serial dilution method after 3 days by broth microdilution method in presence of 1 M osmotic stabilizer sorbitol. In kind it is functional, Cryptococcus bacillisporus. The settings on record: 72 h.
Assay [6] shares this test system. Put plainly: Antifungal activity against Cryptococcus gattii by two fold serial dilution method. In kind it is functional, Cryptococcus bacillisporus. Put shortly: as §1
In the next assay the test system is HL-60. Put plainly: Anticancer activity against human HL60 cells after 48 hrs by MTT assay. In kind it is functional, cell-based. In short, it runs like this:
as §2
A general note: Tetrazolium assays rely on reduction of a dye to a coloured formazan, in cell work by metabolically active cells.

The test system of another assay is TK-10. Put plainly: Anticancer activity against human TK10 cells after 48 hrs by sulforhodamine B assay. In kind it is functional, cell-based. Put shortly:
as §3

The mark [7] stands for this setting: Homo sapiens, Jurkat, 48 h, read-out: IC50.
Where [8] appears, read: Homo sapiens, MCF7, 48 h, read-out: IC50.
Where [9] appears, read: Homo sapiens, UACC-62, 48 h, read-out: IC50.
Where [10] appears, read: Homo sapiens, HL-60, 48 h, read-out: IC50.
Setting [11] is: Homo sapiens, TK-10, 48 h, read-out: IC50.

In brackets after ≈: the same amount, converted by molar mass. Bounds are passed on as bounds.

As to `COc1ccc(C(=O)/C=C/c2ccc3c(ccc[n+]3[O-])c2)cc1`, the MIC in the assay on Candida tropicalis [1] was more than 31.2 µg/mL; against Candida tropicalis [2], more than 500 µg/mL; in [3], 15.6 µg/mL; against Candida albicans, more than 500 µg/mL; in the assay on Candida parapsilosis, more than 500 µg/mL; in assay [4] it was 15.6 µg/mL (≈ 51.1 µM). Moreover, the values for the minimal inhibitory concentration (MIC) in [5] and in [6] were more than 31.2 µg/mL and more than 500 µg/mL, respectively. Also, the 50% inhibitory concentration (IC50) in the assay on Jurkat (setting [7]) amounted to 36.3 µg/mL (≈ 119 µM); in the assay on MCF7 (setting [8]), 1.15 µg/mL (≈ 3.77 µM); with UACC-62 (setting [9]), 4.3 µg/mL (≈ 14.1 µM); with HL-60 (setting [10]) it was 14.8 µg/mL (≈ 48.5 µM); in the assay with TK-10 (setting [11]) it was 5.25 µg/mL (≈ 17.2 µM).

Regarding `O=C(/C=C/c1ccc2c(ccc[n+]2[O-])c1)c1ccc([N+](=O)[O-])cc1`, the MIC against Candida tropicalis [2] was more than 500 µg/mL; in the assay on Candida albicans it was more than 500 µg/mL; in the assay with Candida parapsilosis, more than 500 µg/mL; in assay [4] it was 500 µg/mL (≈ 1560 µM); in assay [6], more than 500 µg/mL.

As to `O=C(/C=C/c1ccc2c(ccc[n+]2[O-])c1)c1ccc(F)cc1`, the MIC in the assay with Candida tropicalis [1] was more than 31.2 µg/mL; against Candida tropicalis [2], more than 500 µg/mL; in [3] it was 1.9 µg/mL; with Candida albicans, more than 500 µg/mL; with Candida parapsilosis, more than 500 µg/mL; in [4], 1.9 µg/mL (≈ 6.48 µM). In addition, the MIC in assay [5] was more than 31.2 µg/mL; in assay [6], 62.5 µg/mL (≈ 213 µM). The half-maximal inhibitory concentration (IC50) in the assay on Jurkat (setting [7]) was 71.9 µg/mL (≈ 245 µM); with MCF7 (setting [8]), 4.3 µg/mL (≈ 14.7 µM); in the assay on UACC-62 (setting [9]) it was 2.75 µg/mL (≈ 9.38 µM); in the assay on HL-60 (hl-60) it was “Not Active”; with TK-10 (setting [11]), 0.19 µg/mL (≈ 0.648 µM).

For the compound `O=C(/C=C/c1ccc2c(ccc[n+]2[O-])c1)c1ccc(Br)cc1`, the minimal inhibitory concentration (MIC) was more than 500 µg/mL with Candida tropicalis [2]; more than 500 µg/mL against Candida albicans; more than 500 µg/mL against Candida parapsilosis; 62.5 µg/mL (≈ 176 µM) in [4]; 62.5 µg/mL (≈ 176 µM) in assay [6]. Further, the IC50 with Jurkat (setting [7]) came out at 65.5 µg/mL (≈ 185 µM); with MCF7 (setting [8]) it was 6.6 µg/mL (≈ 18.6 µM); in the assay with UACC-62 (setting [9]), 4.7 µg/mL (≈ 13.3 µM); with HL-60 (setting [10]), 2.6 µg/mL (≈ 7.34 µM); with TK-10 (setting [11]) it was 1.1 µg/mL (≈ 3.11 µM).

As for `O=C(/C=C/c1ccc2c(ccc[n+]2[O-])c1)c1ccc(Cl)cc1`, the MIC is more than 31.2 µg/mL in the assay on Candida tropicalis [1]; more than 500 µg/mL in the assay on Candida tropicalis [2]; 15.6 µg/mL in assay [3]; more than 500 µg/mL against Candida albicans; more than 500 µg/mL against Candida parapsilosis; 15.5 µg/mL (≈ 50 µM) in [4]. Besides, the minimum inhibitory concentration (MIC) in [5] was more than 31.2 µg/mL; in assay [6], 250 µg/mL (≈ 807 µM). In addition, the half-inhibitory concentration (IC50) in the assay on Jurkat (setting [7]) came to 4.9 µg/mL (≈ 15.8 µM); in the assay on MCF7 (setting [8]) it was 6.6 µg/mL (≈ 21.3 µM); in the assay with UACC-62 (setting [9]), 4.9 µg/mL (≈ 15.8 µM); with HL-60 (setting [10]), 33.8 µg/mL (≈ 109 µM); in the assay with TK-10 (setting [11]), 1.7 µg/mL (≈ 5.49 µM).

Regarding `C[n+]1cccc2cc(/C=C/C(=O)c3ccccc3)ccc21.[I-]`, the minimum inhibitory concentration (MIC) is 125 µg/mL against Candida tropicalis [2]; more than 500 µg/mL in the assay with Candida albicans; more than 500 µg/mL in the assay on Candida parapsilosis; 500 µg/mL in [4]; 31.2 µg/mL in [6]. Further, the IC50 result in the assay with Jurkat (jurkat), with MCF7 (mcf7), in the assay on UACC-62 (uacc-62), with HL-60 (hl-60) and in the assay on TK-10 (tk-10) was “Not Active” in each case.

In the case of `C[n+]1cccc2cc(/C=C/C(=O)c3ccc(F)cc3)ccc21.[I-]`, the MIC in the assay on Candida tropicalis [1] is more than 31.2 µg/mL; against Candida tropicalis [2] it was 62.5 µg/mL; in assay [3] it was more than 31.2 µg/mL; in the assay with Candida albicans it was 500 µg/mL; against Candida parapsilosis, more than 500 µg/mL; in assay [5], 62.5 µg/mL. In addition, 15.6 µg/mL was the least that counted as inhibitory in [6] (MIC). The IC50 result in the assay on Jurkat (jurkat), with MCF7 (mcf7), in the assay on UACC-62 (uacc-62), with HL-60 (hl-60) and in the assay with TK-10 (tk-10) was “Not Active” throughout.

With `C[C@@H]1[C@H](O)[C@@H](C)/C=C/C=C/C=C/C=C/C=C/C=C/C=C/[C@H](O[C@@H]2O[C@H](C)[C@@H](O)[C@H](N)[C@@H]2O)C[C@@H]2O[C@](O)(C[C@@H](O)C[C@@H](O)[C@H](O)CC[C@@H](O)C[C@@H](O)CC(=O)O[C@H]1C)C[C@H](O)[C@H]2C(=O)O` [AMPHOTERICIN B], the MIC amounted to 0.25 µg/mL (≈ 0.271 µM) in the assay on Candida tropicalis [2]; 1 µg/mL (≈ 1.08 µM) against Candida albicans; 0.5 µg/mL (≈ 0.541 µM) against Candida parapsilosis; 0.006 µg/mL (≈ 0.00649 µM) in assay [4]; 1.2 µg/mL (≈ 1.3 µM) in assay [6].

On to `COc1cc([C@@H]2c3cc4c(cc3[C@@H](O[C@@H]3O[C@@H]5CO[C@@H](C)O[C@H]5[C@H](O)[C@H]3O)[C@H]3COC(=O)[C@H]23)OCO4)cc(OC)c1O` [ETOPOSIDE], for which the 50% inhibitory concentration (IC50) with Jurkat (setting [7]) was 2.8 µg/mL (≈ 4.76 µM); in the assay with MCF7 (setting [8]) it was 0.03 µg/mL (≈ 0.051 µM); with UACC-62 (setting [9]), 1.4 µg/mL (≈ 2.38 µM); in the assay with HL-60 (setting [10]) it was 0.47 µg/mL (≈ 0.799 µM); with TK-10 (setting [11]) it was 20.4 µg/mL (≈ 34.7 µM).

As a reminder, the MIC is the lowest concentration that inhibits growth of the organism. What is called IC50 is the concentration that gives 50% inhibition.
